# Assay outcomes as filed in PubChem BioAssay.
# The list is not random: actives were taken first. Their share in the collection is about 1.6%.
# PHOSPHO1 block: blocks human PHOSPHO1 phosphatase activity; recombinant PHOSPHO1, absorbance phosphatase assay; inhibition, % at 13.3 µM; Q8TCT1; AID 1565; hit rate 1.1% among 290,000; in the data active = inhibition above about 60%
# ABCG2 inh: blocks JC-1 efflux by human ABCG2 transporter. Q9UNQ0. IgMXP3 cells, flow cytometry. inhibition, % at 6.6 µM. hit rate 0.1% among 190,000. AID 1325;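 active = inhibition above 80%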;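 note: 0% = DMSO and 100% = nicardipine control wells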
# Target sequence (Q9UNQ0 whole entry, looked up): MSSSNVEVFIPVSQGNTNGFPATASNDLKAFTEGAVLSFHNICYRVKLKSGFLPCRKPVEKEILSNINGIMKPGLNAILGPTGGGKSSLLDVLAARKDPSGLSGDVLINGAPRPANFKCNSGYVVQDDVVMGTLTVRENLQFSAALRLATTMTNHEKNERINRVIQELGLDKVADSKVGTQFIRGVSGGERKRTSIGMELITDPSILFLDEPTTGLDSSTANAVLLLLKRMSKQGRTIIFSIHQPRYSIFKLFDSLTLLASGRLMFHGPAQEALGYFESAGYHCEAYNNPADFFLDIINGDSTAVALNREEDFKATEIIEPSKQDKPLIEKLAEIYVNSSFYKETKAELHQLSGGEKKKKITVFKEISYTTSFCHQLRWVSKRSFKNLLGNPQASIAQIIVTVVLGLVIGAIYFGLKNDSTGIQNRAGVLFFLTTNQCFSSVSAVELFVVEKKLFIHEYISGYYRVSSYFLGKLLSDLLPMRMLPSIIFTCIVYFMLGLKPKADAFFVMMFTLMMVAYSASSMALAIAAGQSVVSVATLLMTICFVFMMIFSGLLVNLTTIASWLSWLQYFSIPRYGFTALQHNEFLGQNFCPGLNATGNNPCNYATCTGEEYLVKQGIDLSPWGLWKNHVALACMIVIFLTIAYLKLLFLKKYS
#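 Measure – % inhibition of efflux relative to nicardipine and DMSO · Test system – ABCG2 IgMXP3 and barcoded ABCB1 CCRF-Adr cell mix · Control set – nicardipine as high control, DMSO as low control · Compound – one concentration, 6.6 µM final · Signal – flow cytometry of retained JC-1 fluorescence · Timing – 10 min exposure at 25 °C with rotation, no wash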
# HSV augment: HSV replication enhancement | HSV replication augmentation in cells, fold increase | maximum fold increase | hit rate 0.005% among 220,000 | AID 1956; in the data active = maximum fold increase above about 1.5; tested in PC3 cells
# NCF1 inh: inhibitors of human p47phox binding. P14598. AID 1274. inhibition, % at 24.7 µM. p47phox/p22phox peptide binding, fluorescence polarization, 2 h. hit rate 0.53% among 220,000;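 active = inhibition above about 30%, limit read from the data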;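 note: 0% = p47phox with labelled peptide and 100% = labelled peptide alone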
# PKD1 inh: blocks activity of human protein kinase D1. Q15139. PKD1 kinase fluorescence polarization assay. inhibition, % (concentration not given with the values). hit rate 0.056% among 200,000; in the data active = inhibition above about 50%
# ABCB1 inh: blocks JC-1 efflux by human ABCB1 transporter | P08183 | CCRF-Adr cells, flow cytometry | inhibition, % at 6.6 µM | hit rate 0.067% among 190,000 | AID 1326; in the data active = inhibition above about 40%;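 note: 0% = vehicle and 100% = reference inhibitor; higher value means more JC-1 retained so stronger ABCB1 efflux block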
# Active calls of the source: *; i = inactive; nt = no result shown.
SMILES,PHOSPHO1 block,ABCG2 inh,HSV augment,NCF1 inh,PKD1 inh,ABCB1 inh
Cc1ccc(N2C(=O)NC(=O)/C(=C\c3cccn3C(C)(C)C)C2=O)cc1,60.0*,0.1,i,-11.2,-0.5,0.4
O=C(COc1ccc(S(=O)(=O)N2CCOCC2)cc1)N1CCN(Cc2ccc3c(c2)OCO3)CC1,4.6,-0.2,i,-6.6,0.4,0.0
CCCCCCn1c(=O)c(C(=O)Nc2c(C)n(C)n(-c3ccccc3)c2=O)c(O)c2ccccc21,29.8,nt,i,-7.6,nt,nt
CC(C)(C)n1cc(C(=O)c2ccccc2)cc1-c1ccccc1,7.4,nt,i,-10.1,nt,nt
CSC1=NP(=S)(SC)N2CCCC2=C1C#N (centres undefined),33.0,1.2,i,-39.9,-2.2,0.2
CCN1CCC(N(C)C2CCCCC2)CC1,13.8,nt,nt,nt,nt,nt
CC(C)CCNC(=O)c1cc(C(=O)c2cc(Br)ccc2O)cn(CCC(C)C)c1=O,9.1,1.9,i,-18.2,-4.3,0.7
C=CCn1c(O)c(/C(C)=N/NC(=S)Nc2ccccc2)c(=O)[nH]c1=O,-14.8,nt,i,-22.2,nt,nt
O=C1NC(=O)N(c2ccccc2)C(=O)/C1=C\c1ccc([N+](=O)[O-])o1,62.3*,nt,i,-91.5,nt,nt
CCC(C)N1C(=O)/C(=C/c2ccc3c(c2)CCN3CCCCl)C(=O)NC1=S (centres undefined),-20.6,-10.5,i,37.6*,9.5,-1.4
CCC(CO)(C(=O)OC1C[N+]2(C)CCC1CC2)c1ccccc1 (centres undefined),-9.8,6.8,i,-9.3,3.4,1.8
O=C(c1cccc(C(F)(F)F)c1)N1C[C@H]2C[C@@H](C1)c1cccc(=O)n1C2,18.2,nt,nt,nt,nt,nt
O=c1[nH]c(O)c(N=Nc2cccc(S(=O)(=O)N3CCOCC3)c2)c(=O)[nH]1,60.0*,24.6,i,-13.2,3.2,1.5
COP(=S)(OC)SCN1C(=O)c2ccccc2C1=O,77.0*,5.5,i,-1.2,-0.9,0.2
CC(C)c1onc(C(=O)N2CCC3(CC2)OCCO3)c1[N+](=O)[O-],63.6*,nt,nt,nt,nt,nt
CCN(CC)P(=O)(NC(=O)C(Cl)(Cl)Cl)N(CC)CC.[Cl-].[Cl-].[Cl-].[Nd+3],2.7,0.8,i,33.1*,7.2,0.2
CCOC(=O)C1CCN(/C=C2\C(=O)NC(=S)N(CC)C2=O)CC1,61.8*,0.0,i,-47.9,7.9,0.0
O=C1NC(=O)C(CCc2ccncc2)(CCc2ccncc2)C(=O)N1CCc1ccccc1,62.8*,0.8,i,-6.7,0.7,0.2
Clc1ccccc1C1NCc2ccccc2-n2cccc21 (centres undefined),-12.6,1.1,i,-2.4,-0.7,1.4
CCOC(=O)c1c(C)c(P(=S)(N2CCOCC2)N2CCOCC2)n(C)c1C,61.0*,1.4,i,-0.4,4.5,0.6
Cc1ccc(N2C(=O)NC(=O)C3(Cc4ccccc4N4CCN(c5ccccc5)CC43)C2=O)cc1 (centres undefined),72.5*,4.7,i,-28.5,9.1,1.1
O=C1NC(=O)C(CCc2ccncc2)(CCc2ccncc2)C(=O)N1CCc1ccc(F)cc1,-3.9,0.0,i,-5.3,-3.3,-0.1
Cc1nc2ccccc2c(=O)n1-c1ccc(F)cc1,-0.6,2.9,i,32.3*,-8.2,0.9
O=C(c1ccc2c3c(cccc13)CC2)C1CCCN(CC2CC2)C1 (centres undefined),60.1*,2.1,i,-11.4,-2.0,0.8
C[n+]1ccc(-c2ccncc2)cc1,91.7*,-0.1,i,7.2,-7.7,0.1
SMILES,PHOSPHO1 block,ABCG2 inh,HSV augment,NCF1 inh,PKD1 inh,ABCB1 inh
CN1C(=O)C(=Cc2sc(=O)n(-c3ccccc3)c2N2CCCCC2)C(=O)N(C)C1=O,15.9,nt,i,82.6*,nt,nt
O=C1NC(=O)C2(Cc3ccccc3N3CCCC32)C(=O)N1c1cccc(Cl)c1 (centres undefined),-6.0,11.4,i,-6.6,-12.2,0.6
O=C(c1ccc2c(c1)ncn2-c1ccc(F)cc1F)N1CCC2(CC1)OCCO2,-9.9,3.8,i,42.9*,4.0,0.6
Cn1ncnc2c(=O)n(C)c(=O)nc1-2,78.7*,nt,i,nt,nt,nt
CC1CCN(CC(=O)c2cccc(C(F)(F)F)c2)CC1,-16.6,nt,nt,nt,nt,nt
CCC1=CCN(CCc2c(C)[nH]c3ccccc23)CC1,nt,nt,i,nt,nt,nt
COc1cc(/C=N/NP(=S)(c2ccccc2)c2ccccc2)ccc1O,28.6,3.4,i,-5.9,2.7,1.5
CCCCn1c(NC(=O)c2ccc(Br)o2)c(C(=O)OCC)c2nc3ccccc3nc21,3.8,8.2,i,-3.7,-7.6,1.1
OCC[n+]1c2ccccc2nc2ccc(N3CCOCC3)cc21,6.1,nt,i,155.4*,nt,nt
CCCCNS(=O)(=O)c1ccc(OCC(=O)N2CCN(Cc3ccc4c(c3)OCO4)CC2)cc1,61.0*,nt,nt,nt,nt,nt
CC(Cc1ccccc1)N1Cc2ccccc2C1 (centres undefined),28.4,nt,nt,nt,nt,nt
O=C1NC(=S)NC(=O)C12C(c1ccc(F)cc1)NC(=S)NC2c1ccc(F)cc1 (centres undefined),95.4*,-0.9,i,0.0,-3.6,-0.2
O=C(c1ccc(-c2ccccc2)c(F)c1)C1CCCN(CCO)C1 (centres undefined),60.1*,-1.8,i,-11.1,1.8,-0.6
C=CCn1c(O)c(C(C)=Nc2cccc(C(F)(F)F)c2)c(=O)[nH]c1=O,27.4,nt,i,-10.4,nt,nt
CN(C)/C=c1\sc2c(C#N)cc(C(=O)c3ccc(Br)cc3)n2c1=O,-17.1,-1.6,3.42*,-60.6,-2.6,-0.5
C=CCn1c(O)c(/C(CC)=N/NC(=S)Nc2ccccc2)c(=O)[nH]c1=O,66.8*,nt,i,-7.5,nt,nt
COc1ccc(Cl)cc1C(=O)C1CCCN(CCO)C1 (centres undefined),17.7,1.8,i,4.2,-3.2,0.6
O=c1c2ccccc2nc(-c2ccco2)n1-c1ccc(Br)cc1,-0.3,nt,i,-9.0,nt,nt
O=c1[nH]c(=S)[nH]c(O)c1N=Nc1cccc(S(=O)(=O)N2CCOCC2)c1,-22.6,nt,i,-18.6,nt,nt
CCOc1ccccc1N=C1SCCCN1C,92.4*,0.3,i,-3.6,2.1,0.0
CC1(C)C2SCC(=O)N2CCN1CC(=O)NN (centres undefined),1.8,nt,i,-2.8,nt,nt
Cc1cccc(-n2c(-c3ccccc3)nc3ccccc3c2=O)n1,36.8,3.8,i,1.2,-5.5,0.7
CC(=O)c1c(C)[nH]c(C(=O)N2CCC3(CC2)OCCO3)c1C,2.3,1.6,i,-7.8,-0.2,0.3
CC1=NN(c2ccccc2)C(=O)/C1=C/c1c(O)[nH]c(=S)[nH]c1=O,86.0*,-0.3,i,-52.5,1.4,0.1
CN1CC[C@@H](c2ccc(F)cc2)[C@H](COc2ccc3c(c2)OCO3)C1,nt,nt,i,nt,nt,nt
